The text below walks through data of ChEMBL document CHEMBL1152422, “Cytotoxic triterpenoids from the rhizomes of Astilbe chinensis” (J Nat Prod, 2009).

Each structure is given as a SMILES string.

Holding throughout (type): functional, cell-based
For one experiment, the system named is K562. Briefly: Cytotoxicity against human K562 cells by rapid colorimetric assay. Put shortly: (§1)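 A549, SNU-1, K562 and HepG2 cells were grown in RPMI1640 and MEM with 10% FBS at 37 °C in a CO2 incubator before testing against the cell panel.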
The test system of a further experiment is HepG2. Kind of experiment: Cytotoxicity against human HepG2 cells by rapid colorimetric assay. The essentials:
as §1

A further experiment concerns A549. Kind of experiment: Cytotoxicity against human A549 cells by rapid colorimetric assay. The essentials:
as §1

Another experiment relates to SNU1. Briefly: Cytotoxicity against human SNU1 cells by rapid colorimetric assay. The essentials:
as §1

A further experiment has as its system HL-60. Kind of experiment: Cytotoxicity against human HL60 cells by rapid colorimetric assay. Put shortly: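 HL-60 human promyelocytic leukaemia cells were maintained in IMDM with 20% FBS at 37 °C in a CO2 incubator before testing against the cell panel.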

As for `C[C@H]1[C@H](C)CC[C@]2(C)CC[C@]3(C(=O)O)C(=CC[C@@H]4[C@@]5(C)CC[C@H](O)C(C)(C)[C@@H]5CC[C@]43C)[C@H]12`, the IC50 in the experiment on K562 is above 10 µM; in the experiment on HepG2, above 10 µM; in the experiment on A549, above 10 µM; in the experiment with SNU1, above 10 µM; in the experiment with HL-60, 8.2 µM.

For `CC(=O)O[C@@H]1CC[C@]2(C)[C@H]3CC=C4[C@@H]5[C@@H](C)[C@H](C)CC[C@]5(C)CC[C@@]4(C(=O)O)[C@]3(C)CC[C@H]2C1(C)C`, the IC50 in the experiment on K562 is above 10 µM; in the experiment with HepG2 it was above 10 µM; in the experiment with A549, above 10 µM; in the experiment with SNU1 it was above 10 µM; in the experiment with HL-60, 3.9 µM.

As for `C=C1[C@@H]2[C@H](O)C[C@]3(C)[C@H](CC=C4[C@@H]5CC(C)(C)CC[C@]5(C)CC[C@]43C(=O)O)[C@@]2(C)CC[C@@H]1O`, the IC50 with K562, in the experiment on HepG2, in the experiment on A549, with SNU1 and with HL-60 was above 10 µM in each case.

For the compound `CC1(C)CC[C@]2(C)CC[C@]3(C(=O)O)C(=CC[C@@H]4[C@@]5(C)CC[C@H](O)[C@](C)(CO)[C@@H]5CC[C@]43C)[C@@H]2C1`, the IC50 in the experiment with K562, in the experiment on HepG2, in the experiment with A549, in the experiment with SNU1 and in the experiment on HL-60 was above 10 µM each time.

For `CC1(C)CC[C@]2(C)CC[C@]3(C(=O)O)C(=CC[C@@H]4[C@@]5(C)CC[C@@H](O)C(C)(C)C5=CC[C@]43C)[C@@H]2C1`, the IC50 in the experiment on K562, with HepG2, in the experiment on A549, in the experiment on SNU1 and in the experiment on HL-60 was above 10 µM throughout.

As to `CC(=O)O[C@@H]1CC[C@]2(C)[C@H]3CC=C4[C@@H]5CC(C)(C)CC[C@]5(C)CC[C@@]4(C(=O)O)[C@]3(C)CC[C@H]2C1(C)C`, the IC50 is above 10 µM in the experiment with K562; above 10 µM in the experiment on HepG2; above 10 µM in the experiment with A549; above 10 µM with SNU1; 9.3 µM in the experiment with HL-60.

Take `CC1(C)CC[C@]2(C)CC[C@]3(C(=O)O)C(=CC[C@@H]4[C@@]5(C)CC[C@H](O)C(C)(C)[C@@H]5CC[C@]43C)[C@@H]2C1`: the IC50 is above 10 µM in the experiment with K562; above 10 µM in the experiment with HepG2; above 10 µM with A549; 9.3 µM in the experiment on SNU1; 8.9 µM in the experiment on HL-60.

Regarding `CC(=O)O[C@H]1CC[C@]2(C)[C@H]3CC=C4[C@@H]5[C@@H](C)[C@H](C)CC[C@]5(C)CC[C@@]4(C(=O)O)[C@]3(C)C[C@@H](O)[C@H]2C1(C)C`, the IC50 with K562 is above 10 µM; in the experiment with HepG2, above 10 µM; in the experiment with A549 it was above 10 µM; with SNU1, above 10 µM; in the experiment with HL-60, 9.6 µM.

Regarding `CC(=O)O[C@H]1CC[C@]2(C)[C@H]3CC=C4[C@@H]5CC(C)(C)CC[C@]5(C)CC[C@@]4(C(=O)O)[C@]3(C)C[C@@H](O)[C@H]2C1(C)C`, the IC50 in the experiment with K562 was above 10 µM; in the experiment with HepG2, above 10 µM; in the experiment with A549, above 10 µM; in the experiment with SNU1 it was above 10 µM; with HL-60, 5.1 µM.

As to `CC1(C)CC[C@]2(C)CC[C@]3(C(=O)O)C(=CC[C@@H]4[C@@]5(C)CC[C@H](O)[C@@](C)(CO)[C@@H]5[C@H](O)C[C@]43C)[C@@H]2C1`, the half-inhibitory concentration (IC50) with K562 was above 10 µM; in the experiment with HepG2, above 10 µM; in the experiment on A549 it was above 10 µM; in the experiment on SNU1, above 10 µM; in the experiment with HL-60 it was 3.5 µM.

As for `CC(=O)O[C@H]1CC[C@]2(C)[C@H]3CC=C4[C@@H]5[C@@H](C)[C@H](C)CC[C@]5(C)CC[C@@]4(C(=O)O)[C@]3(C)CC[C@H]2C1(C)C`, the IC50 with K562 is above 10 µM; with HepG2, above 10 µM; with A549, above 10 µM; in the experiment on SNU1, above 10 µM; with HL-60, 9.4 µM.

Consider `C[C@H]1[C@H](C)CC[C@]2(C)CC[C@]3(C(=O)O)C(=CC[C@@H]4[C@@]5(C)CC[C@H](O)[C@](C)(CO)[C@@H]5[C@H](O)C[C@]43C)[C@H]12`, for which the IC50 in the experiment on K562, with HepG2, with A549, in the experiment with SNU1 and in the experiment on HL-60 was above 10 µM throughout.

As to `CC[C@@]1(O)C(=O)OCc2c1cc1n(c2=O)Cc2cc3ccccc3nc2-1` [CAMPTOTHECIN], the concentration for half-maximal inhibition (IC50) with HL-60 is 0.8 µM.

With `COc1cccc2c1C(=O)c1c(O)c3c(c(O)c1C2=O)C[C@@](O)(C(=O)CO)C[C@@H]3O[C@H]1C[C@H](N)[C@H](O)[C@H](C)O1` [DOXORUBICIN], the IC50 in the experiment with K562 came to 2.5 µM; with A549 it was 2.2 µM; with SNU1, 4 µM.
